Measured values collected from several papers.
Lines come from different studies, so protocols differ.
Target: Calcium/calmodulin-dependent protein kinase type II subunit delta (CAMK2D, Homo sapiens, UniProt Q13557)

COc1cc(Nc2c(C#N)cnc3cc(OCCCN4CCN(C)CC4)c(OC)cc23)c(Cl)cc1Cl
remaining signal (cell-free assay; 0.5 µM): 94.6%

O=C1NC(c2ccccn2)Sc2ccccc21 (stereo not shown)
remaining binding (cell-free assay, competition with immobilised ligand; 1 µM): 75%

Cc1ccc(-n2nc(C(C)(C)C)cc2NC(=O)Nc2ccc(OCCN3CCOCC3)c3ccccc23)cc1
inhibition (enzyme activity, inhibitor; 10 µM): 22%

CC/C(=N\NC(=O)NCc1cccc(O)c1)c1ccc(O)c(C)c1O
inhibition (enzyme activity, inhibitor; 0.1 µM): -4.9%

Cc1ccc(C(=O)Nc2ccc(CN3CCN(C)CC3)c(C(F)(F)F)c2)cc1C#Cc1cnc2cccnn12
remaining activity (enzyme activity; 23.5 nM): 96%

NS(=O)(=O)c1cc(NC(=O)C2(c3ccccc3Cl)CC2)ccc1Oc1cccc(Cl)c1
remaining binding (cell-free assay, competition with immobilised ligand; 1 µM): 100%

Cc1ccc(Nc2nccc(N(C)c3ccc4c(C)n(C)nc4c3)n2)cc1S(N)(=O)=O
inhibition (enzyme activity, inhibitor; 10 µM): 66%

COc1cc2ncnc(Nc3ccc(Oc4ccccc4)c(C)c3C)c2cc1OC
inhibition (enzyme activity, inhibitor; 1 µM): 2%

CC(=O)N1CCC(c2ccc(C(=O)NC(=N)N)cc2C(F)(F)F)CC1
remaining binding (cell-free assay, competition with immobilised ligand; 1 µM): 100%

O=C(Nc1cnn(-c2csc(C(=O)NC3COC3)c2)c1)Nc1c(F)cccc1Cl
remaining activity (enzyme activity, inhibitor; 5 µM): 93.5%

C#Cc1cccc(Nc2ncnc3cc(OCCOC)c(OCCOC)cc23)c1
remaining signal (cell-free assay; 0.5 µM): 95.1%

O=C(NS(=O)(=O)c1ccc(NCC2CCOCC2)c([N+](=O)[O-])c1)c1ccc(N2CCN(Cc3ccc(C(F)(F)F)cc3-c3ccc(Cl)cc3)CC2)cc1Oc1cnc2[nH]ccc2c1
remaining binding (cell-free assay, competition with immobilised ligand; 1 µM): 100%

O=C1Nc2ccc(Cl)cc2C1=Cc1cc(Cl)c(O)c(Cl)c1
remaining signal (cell-free assay; 0.5 µM): 80.2%

O=C(O)[C@@H]1[C@@H](Cn2nnc3ccccc3c2=O)CC[C@H]1C(=O)c1ccc(OCCC2CCOCC2)cc1
remaining binding (cell-free assay, competition with immobilised ligand; 1 µM): 100%

O=C(Nc1cnn(-c2csc(C(=O)NC3COC3)c2)c1)Nc1ccccc1Cl
remaining activity (enzyme activity, inhibitor; 5 µM): 103%

CC1=C(C#N)[C@@H](c2ccc3[nH]nc(C)c3c2)C(C#N)=C(c2ccc(Cl)cc2)N1
remaining binding (cell-free assay, competition with immobilised ligand; 1 µM): 82.1%

Cc1cc(NC(=O)c2cccc3cc(-c4cccc5[nH]nc(N)c45)ccc23)ccc1F
activity vs control (enzyme activity, inhibitor; 0.1 µM): 102%

Nc1c(C(=O)NCc2ccc(C(=O)NCCCC3CCCCC3)cc2)cnn1-c1ccccc1
remaining binding (cell-free assay, competition with immobilised ligand; 0.1 µM): 100%

CCCCNc1ncc2c(-c3ccc(F)cc3)nn(C[C@H]3CC[C@H](N)CC3)c2n1
inhibition (target engagement in cells, inhibitor, chemoproteomics; 20 mM): 44.3%

CCCOc1ccc(OC)c(F)c1C(=O)c1ccc(C(=O)N[C@@H]2CNC[C@H]2NC(=O)c2ccc3[nH]ncc3c2)cc1
remaining activity (enzyme activity, inhibitor; 10 µM): 53%

CC(C)(C)c1nc2c(s1)c1nc(N)ncc1c1ccc(NS(=O)(=O)c3c(F)cccc3F)c(F)c12
remaining activity (enzyme activity, inhibitor, radiometric; 1 µM): 96%

CC(C)(O)c1cncc(-c2nc3ccc(F)cc3n2C2CC2)c1
remaining binding (cell-free assay, competition with immobilised ligand; 1 µM): 100%

Nc1ncnc2occ(-c3ccc(NC(=O)Nc4cc(C(F)(F)F)ccc4F)cc3)c12
remaining signal (cell-free assay, inhibitor; 20 µM): 94%

CCN(CC)c1ccc(C2=NNC(=O)CC2C)cc1[N+](=O)[O-] (stereo not shown)
remaining activity (enzyme activity, inhibitor; 10 µM): 104%

CNC(=O)c1cc(Oc2ccc(NC(=O)Nc3ccc(Cl)c(C(F)(F)F)c3)cc2)ccn1
inhibition (enzyme activity, inhibitor; 10 µM): 79%

Cc1cnc(NC2CCOCC2)nc1-n1cnc(C(=O)NC(CN)c2cc(F)cc(Cl)c2)c1 (stereo not shown)
remaining activity (enzyme activity, inhibitor, radiometric; 1 µM): 91%

N#CCCc1ccc2c(c1)-c1[nH]c3ccc([N+](=O)[O-])cc3c1CC(=O)N2
remaining signal (cell-free assay; 0.5 µM): 57.8%

CCN(CC)CCNC(=O)c1c(C)[nH]c(/C=C2\C(=O)Nc3ccc(F)cc32)c1C
inhibition (enzyme activity, inhibitor; 10 µM): 96%
